The values that follow come from ChEMBL document CHEMBL2029219, “Synthesis, biological evaluation, and molecular modeling of natural and unnatural flavonoidal alkaloids, inhibitors of kinases” (J Med Chem, 2012).

Assay [1] deals with Dual specificity protein kinase CLK1 (Mus musculus, UniProt P22518). Nature of the assay: Inhibition of GST-tagged mouse recombinant CLK1 expressed in Escherichia coli using GRSRSRSRSRSR as substrate.
Assay [2] has as its target Cyclin-dependent kinase 5/CDK5 activator 1 (Homo sapiens, UniProt Q00535). Nature of the assay: Inhibition of human recombinant CDK5/p25 using [gamma 33P]ATP after 30 mins by scintillation counting. Format: protein-complex assay. The procedure, abridged: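 Native starfish M-phase oocyte CDK1/cyclin B, or recombinant human CDK5/p25, in buffer A pH 7.5 with heparin and BSA. Stopped on P81 paper, washed in 1% phosphoric acid, counted by scintillation. Blank subtracted; % of maximal activity; DMSO dilution controls.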

Assay [3] deals with Glycogen synthase kinase-3 (Sus scrofa, UniProt B2LUN4+I6LNT8). Nature of the assay: Inhibition of porcine brain GSK3alpha/beta using GS1 as substrate. The procedure, abridged:
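Native GSK-3α/β purified from porcine brain, assayed as for CDK1. Buffer A pH 7.5 with heparin and BSA, 30 °C, 15 μM [γ-33P]ATP, phosphorylated GS-1 peptide as substrate. Read by P81 paper capture and scintillation counting. Activity as % of uninhibited control after blank subtraction.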

The target in assay [4] is Dual specificity tyrosine-phosphorylation-regulated kinase 1A (Rattus norvegicus, UniProt Q63470). Nature of the assay: Inhibition of GST-tagged rat recombinant DYRK1A expressed in Escherichia coli using KKISGRLSPIMTEQ as substrate.
A short description of assay [5]: Inhibition of starfish oocyte CDK1/cyclin B using [gamma 33P]ATP after 30 mins by scintillation counting. Details: species or system Asteroidea. An outline of the steps: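 Native starfish M-phase oocyte CDK1/cyclin B, or recombinant human CDK5/p25, in buffer A pH 7.5 with heparin and BSA. Substrate histone H1 25 μg with 15 μM [γ-33P]ATP, 30 min at 30 °C. Stopped on P81 paper, washed in 1% phosphoric acid, counted by scintillation. Blank subtracted; % of maximal activity; DMSO dilution controls.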

A value given as a limit tells only on which side of the number the result lay.

Sequence of Cyclin-dependent kinase 5/CDK5 activator 1 (Q00535 whole entry): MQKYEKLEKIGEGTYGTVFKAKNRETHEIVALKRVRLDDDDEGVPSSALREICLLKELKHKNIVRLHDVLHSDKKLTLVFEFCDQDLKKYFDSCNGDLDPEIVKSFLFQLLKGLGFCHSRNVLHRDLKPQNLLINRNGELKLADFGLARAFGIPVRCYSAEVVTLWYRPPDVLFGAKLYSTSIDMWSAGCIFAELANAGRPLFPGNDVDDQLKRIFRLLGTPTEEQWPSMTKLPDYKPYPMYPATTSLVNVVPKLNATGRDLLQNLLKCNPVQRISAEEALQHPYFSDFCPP
Sequence of Cyclin-dependent kinase 5/CDK5 activator 1 (Q15078 whole entry, further chain): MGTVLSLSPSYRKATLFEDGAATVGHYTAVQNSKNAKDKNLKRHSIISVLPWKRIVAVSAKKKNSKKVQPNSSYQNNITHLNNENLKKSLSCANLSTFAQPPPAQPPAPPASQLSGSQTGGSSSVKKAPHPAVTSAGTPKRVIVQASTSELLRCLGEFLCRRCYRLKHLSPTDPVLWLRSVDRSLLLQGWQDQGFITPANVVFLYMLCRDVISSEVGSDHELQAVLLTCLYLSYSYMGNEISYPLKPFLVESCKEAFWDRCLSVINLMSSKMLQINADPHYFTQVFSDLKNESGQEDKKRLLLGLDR
Sequence of Dual specificity protein kinase CLK1 (P22518 whole entry): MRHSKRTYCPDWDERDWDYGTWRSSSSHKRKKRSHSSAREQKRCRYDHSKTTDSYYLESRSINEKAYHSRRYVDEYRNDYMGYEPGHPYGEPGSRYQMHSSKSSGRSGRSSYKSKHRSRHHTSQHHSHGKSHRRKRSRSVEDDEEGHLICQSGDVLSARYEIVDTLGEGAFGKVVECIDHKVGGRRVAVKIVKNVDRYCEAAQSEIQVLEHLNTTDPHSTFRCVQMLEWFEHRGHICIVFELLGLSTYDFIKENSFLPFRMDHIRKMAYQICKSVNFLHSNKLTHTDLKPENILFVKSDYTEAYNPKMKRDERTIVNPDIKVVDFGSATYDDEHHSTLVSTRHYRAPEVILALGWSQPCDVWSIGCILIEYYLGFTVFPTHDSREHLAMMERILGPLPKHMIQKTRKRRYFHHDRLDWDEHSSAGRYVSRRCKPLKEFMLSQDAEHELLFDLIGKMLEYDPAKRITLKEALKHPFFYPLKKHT

Usually IC50 stands for the concentration needed to halve the response being measured. With `COc1cc(O)c(C2CCCCN2C)c2oc(-c3ccccc3)cc(=O)c12` (stereo unspecified) [BUCHENAVIANINE], the IC50 in assay [1], in assay [2], in assay [3], in assay [4] and in assay [5] was above 10000 nM each time.

On to `CN1CCCC1c1c(O)cc(O)c2c(=O)cc(-c3ccccc3)oc12` (racemic), for which the IC50 in assay [1] was 1600 nM; in assay [2], 90 nM; in assay [3], 1300 nM; in assay [4], above 10000 nM; in assay [5], 50 nM.

As to `CCCCC[C@H](NC)c1c(O)cc(O)c2c(=O)cc(-c3ccccc3)oc12`, the IC50 was above 10000 nM in assay [1]; 2100 nM in assay [2]; above 10000 nM in assay [3]; above 10000 nM in assay [4]; 5400 nM in assay [5].

With `CN1CCCC[C@H]1c1c(O)cc(O)c2c(=O)cc(-c3ccccc3)oc12`, the IC50 in assay [1] is 2100 nM; in assay [2], 50 nM; in assay [3], 1600 nM; in assay [4], above 10000 nM; in assay [5], 30 nM.

On to `O=c1cc(-c2ccccc2)oc2c(C3CCCCN3)c(O)cc(O)c12` (racemic), for which the IC50 in assay [1] was above 10000 nM; in assay [2], 5500 nM; in assay [3] it was above 10000 nM; in assay [4], above 10000 nM; in assay [5] it was 5000 nM.

Turning to `O=c1cc(-c2ccccc2)oc2c(C3CCCN3)c(O)cc(O)c12` (racemic), the IC50 was above 10000 nM in assay [1]; 1100 nM in assay [2]; above 10000 nM in assay [3]; above 10000 nM in assay [4]; 1600 nM in assay [5].

Consider `CCCCCC(NC)c1c(O)cc(O)c2c(=O)cc(-c3ccccc3)oc12` (racemic), for which the IC50 in assay [1] is above 10000 nM; in assay [2], 520 nM; in assay [3], 5200 nM; in assay [4], above 10000 nM; in assay [5] it was 1100 nM.

`COc1cc(O)c(C2CCCCN2)c2oc(-c3ccccc3)cc(=O)c12` (stereo unspecified): the IC50 in assay [1], in assay [2], in assay [3], in assay [4] and in assay [5] was above 10000 nM each time.

With `CN1CCCC[C@@H]1c1c(O)cc(O)c2c(=O)cc(-c3ccccc3)oc12`, the IC50 was above 10000 nM in assay [1]; 950 nM in assay [2]; “>= 10 uM” in assay [3]; above 10000 nM in assay [4]; 1100 nM in assay [5].

On to `CCCCC[C@@H](NC)c1c(O)cc(O)c2c(=O)cc(-c3ccccc3)oc12`, for which the IC50 in assay [1] is above 10000 nM; in assay [2], 270 nM; in assay [3], 4100 nM; in assay [4] it was above 10000 nM; in assay [5] it was 520 nM.

On to `CN1CCCCC1c1c(O)cc(O)c2c(=O)cc(-c3ccccc3)oc12` (racemic), for which the IC50 in assay [1] was 8500 nM; in assay [2] it was 1700 nM; in assay [3] it was 5100 nM; in assay [4] it was above 10000 nM; in assay [5] it was 90 nM.

Turning to `CN1CC[C@H](c2c(O)cc(O)c3c(=O)cc(-c4ccccc4Cl)oc23)[C@H](O)C1` (single isomer, unassigned) [ALVOCIDIB], the IC50 is 360 nM in assay [3] and 90 nM in assay [5].

Consider `CN1CCC[C@H]1c1c(O)cc(O)c2c(=O)cc(-c3ccccc3)oc12`, for which the IC50 was 670 nM in assay [1], 40 nM in assay [2], 720 nM in assay [3] and above 10000 nM in assay [4].

In the case of `CN1CCC[C@@H]1c1c(O)cc(O)c2c(=O)cc(-c3ccccc3)oc12`, the IC50 in assay [1] is 7400 nM; in assay [2], 570 nM; in assay [3], 2600 nM; in assay [4] it was above 10000 nM; in assay [5], 390 nM.
